# pIC50: −log10 of the molar value.
# Legend:
# [1] = target: T1, Gonadotropin-releasing hormone receptor (Homo sapiens, UniProt P30968); assay: Inhibition of [125I]leuprorelin binding to human recombinant LHRH receptor expressed in CHO cells; format: cell-based
# T1 sequence (P30968 whole entry): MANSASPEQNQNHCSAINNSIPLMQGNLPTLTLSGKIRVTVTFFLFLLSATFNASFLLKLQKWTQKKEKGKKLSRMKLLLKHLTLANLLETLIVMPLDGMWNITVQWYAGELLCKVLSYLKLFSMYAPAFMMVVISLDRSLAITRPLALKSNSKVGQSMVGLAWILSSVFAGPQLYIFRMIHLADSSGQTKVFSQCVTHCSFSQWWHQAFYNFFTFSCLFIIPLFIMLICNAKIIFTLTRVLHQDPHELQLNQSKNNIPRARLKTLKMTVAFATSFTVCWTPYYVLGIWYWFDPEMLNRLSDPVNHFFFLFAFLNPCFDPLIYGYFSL
# [2] = target: T1, Gonadotropin-releasing hormone receptor; assay: Inhibition of LHRH-stimulated arachidonic acid release in CHO cells expressing human LHRH receptor; format: functional, cell-based
# Outline: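 CHO cells stably expressing human or monkey LHRH receptor, seeded at 4 × 10⁴ cells/well and cultured 1 day, then labelled 1 day with [³H]arachidonic acid (11 kBq/well). Washed in DMEM with 20 mM HEPES and 0.2% BSA, preincubated with compound 60 min at 37 °C, then stimulated with LHRH (1 nM) for 40 min at 37 °C.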
# [3] = target: T2, Gonadotropin-releasing hormone receptor (Rattus norvegicus, UniProt P30969); assay: Inhibition of [125I]leuprorelin binding to rat anterior pituitary LHRH receptor
# T2 sequence (P30969 whole entry): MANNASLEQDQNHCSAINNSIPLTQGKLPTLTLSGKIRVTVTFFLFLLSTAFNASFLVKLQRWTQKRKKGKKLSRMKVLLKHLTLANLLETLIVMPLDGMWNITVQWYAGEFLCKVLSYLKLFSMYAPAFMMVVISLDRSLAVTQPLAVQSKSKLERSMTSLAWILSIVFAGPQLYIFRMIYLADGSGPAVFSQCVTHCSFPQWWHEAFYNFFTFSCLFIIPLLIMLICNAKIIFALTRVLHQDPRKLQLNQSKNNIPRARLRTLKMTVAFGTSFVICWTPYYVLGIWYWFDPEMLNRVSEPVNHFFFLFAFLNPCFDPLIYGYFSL
# [4] = Distribution coefficient, log D of the compound; settings: octanol/water
# [5] = target: T3, Gonadotropin-releasing hormone receptor (Homo sapiens) (UniProt P30968); assay: Inhibition of [125I]leuprorelin binding to human recombinant LHRH receptor at 20 uM
# T3 sequence (whole entry): T1 sequence (P30968 whole entry)
# Outline: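 Membranes (0.2 mg/mL) from CHO cells stably expressing cloned human LHRH receptor, incubated 60 min at 25 °C with [125I]leuprorelin and test compound in Tris buffer pH 7.5 containing EDTA, BSA, NaN3 and protease inhibitors. Bound ligand separated by filtration on PEI-coated glass-fibre filters. Nonspecific binding taken with 1 µM unlabelled leuprorelin.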
Structure (SMILES),pIC50 [1],other results
CCOC(=O)c1cn(Cc2c(F)cccc2F)c2sc(-c3ccc(NC(=O)CC)cc3)c(CN(C)Cc3ccccc3)c2c1=O,10.00,
CC(C)C(=O)c1cn(Cc2c(F)cccc2F)c2sc(-c3ccc(NC(=O)CN)cc3)c(CN(C)Cc3ccccc3)c2c1=O,8.05,
CNC(=O)Nc1ccc(-c2sc3c(c2CN(C)Cc2ccccc2)c(=O)c(C(=O)C(C)C)cn3Cc2c(F)cccc2F)cc1,10.00,pIC50 [2]: 10.15; pIC50 [3]: 6.70
CCOC(=O)c1cnc2sc(-c3ccc(OC)cc3)c(CN(C)Cc3ccccc3)c2c1O,< 4.70,
CCOC(=O)c1cn(Cc2ccccc2F)c2sc(-c3ccc(NC(=O)c4ccccc4)cc3)c(CN(C)Cc3ccccc3)c2c1=O,9.00,
CC(C)C(=O)Nc1ccc(-c2sc3c(c2CN(C)Cc2ccccc2)c(=O)c(C(=O)C(C)C)cn3Cc2c(F)cccc2F)cc1,9.70,logD [4]: 6.33
CCOC(=O)c1cn(Cc2ccccc2F)c2sc(-c3ccc(NC(=O)NC)cc3)c(CN(C)Cc3ccccc3)c2c1=O,10.15,
CC(C)C(=O)c1cn(Cc2c(F)cccc2F)c2sc(-c3ccc(NC(=O)CO)cc3)c(CN(C)Cc3ccccc3)c2c1=O,9.70,
CC(C)C(=O)c1cn(Cc2c(F)cccc2F)c2sc(-c3ccc(NC(=O)C4(O)CC4)cc3)c(CN(C)Cc3ccccc3)c2c1=O,10.00,pIC50 [2]: 10.00; pIC50 [3]: 6.82
CCOC(=O)c1cn(Cc2ccccc2F)c2sc(-c3ccc(NC(=O)Nc4ccccc4)cc3)c(CN(C)Cc3ccccc3)c2c1=O,7.52,
CC(C)C(=O)c1cn(Cc2c(F)cccc2F)c2sc(-c3ccc(NC(=O)C(C)(C)O)cc3)c(CN(C)Cc3ccccc3)c2c1=O,9.70,
CCC(=O)c1cn(Cc2c(F)cccc2F)c2sc(-c3ccc(NC(=O)C(C)C)cc3)c(CN(C)Cc3ccccc3)c2c1=O,9.40,
CCC(=O)Nc1ccc(-c2sc3c(c2CN(C)Cc2ccccc2)c(=O)c(C(=O)NC(C)C)cn3Cc2c(F)cccc2F)cc1,8.10,
CC(C)C(=O)Nc1ccc(-c2sc3c(c2CN(C)Cc2ccccc2)c(=O)c(C(O)C(C)C)cn3Cc2c(F)cccc2F)cc1 (stereo unspecified),9.40,
CCOC(=O)c1cn(Cc2ccccc2OC)c2sc(-c3ccccc3OC)c(CN(C)Cc3ccccc3)c2c1=O,6.15,
CCOC(=O)c1cn(Cc2ccccc2F)c2sc(-c3ccc(N(C)C(=O)NC)cc3)c(CN(C)Cc3ccccc3)c2c1=O,8.70,
CC(C)C(=O)Nc1ccc(-c2sc3c(c2CN(C)Cc2ccccc2)c(=O)c(C(=O)c2ccccc2)cn3Cc2c(F)cccc2F)cc1,10.00,
CCOC(=O)c1cn(Cc2ccccc2OC)c2sc(-c3ccc(OC)cc3)c(CN(C)C)c2c1=O,6.30,
CCOC(=O)c1cn(Cc2c(F)cccc2F)c2sc(-c3ccc(NC(=O)C(C)C)cc3)c(CN(C)Cc3ccccc3)c2c1=O,9.70,
CCOC(=O)c1cn(Cc2c(F)cccc2F)c2sc(-c3ccc(NC(=O)NC)cc3)c(CN(C)Cc3ccccc3)c2c1=O,10.22,
CCOC(=O)c1cn(Cc2ccccc2OC)c2sc(-c3ccc(OC)cc3)c(CNc3ccccc3)c2c1=O,,inhibition [5]: 42%
CCOC(=O)c1cn(Cc2ccccc2OC)c2sc(-c3ccc(OC)cc3)c(CNCc3ccccc3)c2c1=O,5.70,
CCOC(=O)c1cn(Cc2ccccc2OC)c2sc(-c3ccc(OC)cc3)c(C)c2c1=O,5.00,

# Second part, led by results:
pIC50 [1],Structure (SMILES),other results
5.30,CCOC(=O)c1cn(C)c2sc(-c3ccc(OC)cc3)c(CN(C)Cc3ccccc3)c2c1=O,
7.40,CCOC(=O)c1cn(Cc2ccccc2F)c2sc(-c3ccc(N)cc3)c(CN(C)Cc3ccccc3)c2c1=O,
9.22,CCOC(=O)c1cn(Cc2ccccc2)c2sc(-c3ccc(NC(=O)C(C)C)cc3)c(CN(C)Cc3ccccc3)c2c1=O,
6.52,CCOC(=O)c1cn(Cc2ccccc2OC)c2sc(-c3ccc(OC)cc3)c(CN(CC)Cc3ccccc3)c2c1=O,
5.15,CCOC(=O)c1cn(Cc2ccccc2OC)c2sc(-c3ccc(OC)cc3)c(CN(Cc3ccccc3)C(C)=O)c2c1=O,
6.52,CCOC(=O)c1cn(Cc2cccc(F)c2)c2sc(-c3ccc(OC)cc3)c(CN(C)Cc3ccccc3)c2c1=O,
9.40,CCOC(=O)c1cn(Cc2ccccc2F)c2sc(-c3ccc(NC(=O)CC)cc3)c(CN(C)Cc3ccccc3)c2c1=O,
7.52,CCOC(=O)c1cn(Cc2ccccc2F)c2sc(-c3ccc(OC)cc3)c(CN(C)Cc3ccccc3)c2c1=O,pIC50 ([1]; cho): 7.52
8.70,CCOC(=O)c1cn(Cc2ccccc2F)c2sc(-c3ccc(NC(C)=O)cc3)c(CN(C)Cc3ccccc3)c2c1=O,
6.70,CCOC(=O)c1cn(Cc2ccccc2OC)c2sc(-c3ccccc3)c(CN(C)Cc3ccccc3)c2c1=O,
6.40,CCOC(=O)c1cn(Cc2ccc(F)cc2)c2sc(-c3ccc(OC)cc3)c(CN(C)Cc3ccccc3)c2c1=O,
6.30,CCOC(=O)c1cn(Cc2ccccc2)c2sc(-c3cccc(OC)c3)c(CN(C)Cc3ccccc3)c2c1=O,
7.00,CCOC(=O)c1cn(Cc2ccccc2C#N)c2sc(-c3ccc(OC)cc3)c(CN(C)Cc3ccccc3)c2c1=O,
6.40,CCOC(=O)c1cn(Cc2cccc(OC)c2)c2sc(-c3ccc(OC)cc3)c(CN(C)Cc3ccccc3)c2c1=O,
6.52,CCOC(=O)c1cn(Cc2ccc(OC)cc2)c2sc(-c3ccc(OC)cc3)c(CN(C)Cc3ccccc3)c2c1=O,
6.70,CCOC(=O)c1cn(Cc2ccccc2)c2sc(-c3ccc(OC)cc3)c(CN(C)Cc3ccccc3)c2c1=O,
7.00,CCOC(=O)c1cn(Cc2ccccc2[N+](=O)[O-])c2sc(-c3ccc(OC)cc3)c(CN(C)Cc3ccccc3)c2c1=O,

# Reference: ChEMBL document CHEMBL1138053, “Design, synthesis, and structure-activity relationships of thieno[2,3-b]pyridin-4-one derivatives as a novel class of potent, orally active, non-peptide luteinizing hormone-releasing hormone receptor antagonists” (J Med Chem, 2006)
